Test results: ChEMBL document CHEMBL5705892, “MK-2206, an allosteric Akt inhibitor, enhances antitumor efficacy by standard chemotherapeutic agents or molecular targeted drugs in vitro and in vivo” (Mol Cancer Ther, 2010)
One block for each compound: values may come before it. Active and inactive are the calls of the source. The calls are words filed in the database; no cut-off is given here.

Assays:
[1] = Toxicity in human NCI-H460 cells xenografted CD1 nude mouse assessed as body weight loss at 100 mg/kg, iv administered once a week for 2 weeks measured on day 14 to 16; type: organism-based; conditions: in vivo, 336 h, time 14-16 day
How it was run: (§1)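 Mice with s.c. NCI-H460 xenografts (50% Matrigel/50% PBS, left flank), randomized at mean 0.2 cm³, n=5/group, treatment started 8 d after implant. Gemcitabine 100 mg/kg i.v. in saline on days 0 and 7; vehicle-only controls. Body weight and physical signs monitored throughout.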

[2] = molecular target: RAC-alpha serine/threonine-protein kinase (Homo sapiens) (UniProt P31749); assay: Induction of AKT phosphorylation at S473 residue in human UMC-11 cells at 10 umol/L measured after 4 to 24 hrs by MSD assay; type: cell-based; conditions: dose 10.0 µmol/L, time 4-24 hrs
[3] = molecular target: RAC-alpha serine/threonine-protein kinase (Homo sapiens) (UniProt P31749); assay: Induction of AKT phosphorylation at S473 residue in human NCI-H460 cells at 5 nmol/L measured after 8 hrs by MSD assay; type: cell-based; conditions: filed as activator
How it was run: (§2)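 Lung cancer cells were seeded at 5 × 10⁴ per well, and carboplatin or gemcitabine was added 24 h after plating. Phospho-Akt induction was then measured.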

[4] = Toxicity in human NCI-H460 cells xenografted CD1 nude mouse assessed as body weight loss at 100 mg/kg, iv administered once a week for 2 weeks measured during compound dosing relative to control; type: organism-based; conditions: in vivo, 336 h; how it was run: as §1
[5] = molecular target: RAC-alpha serine/threonine-protein kinase (Homo sapiens) (UniProt P31749); assay: Induction of AKT phosphorylation at S473 residue in human NCI-H661 cells at 10 nmol/L measured after 8 hrs by MSD assay; type: cell-based; conditions: filed as activator; how it was run: as §2
[6] = molecular target: RAC-alpha serine/threonine-protein kinase (Homo sapiens) (UniProt P31749); assay: Induction of AKT phosphorylation at S473 residue in human NCI-H1993 cells at 28 nmol/L measured after 8 hrs by MSD assay; type: cell-based; conditions: filed as activator; how it was run: as §2
[7] = molecular target: RAC-alpha serine/threonine-protein kinase (Homo sapiens) (UniProt P31749); assay: Induction of AKT phosphorylation at S473 residue in human NCI-H441cells at 5 nmol/L measured after 4 to 24 hrs by MSD assay; type: cell-based; conditions: NCI-H441, time 4-24 hrs; how it was run: as §2
[8] = molecular target: RAC-alpha serine/threonine-protein kinase (Homo sapiens) (UniProt P31749); assay: Induction of AKT phosphorylation at S473 residue in human NCI-H1703 cells at 0.7 nmol/L measured after 8 hrs by MSD assay; type: cell-based; conditions: filed as activator; how it was run: as §2
[9] = Toxicity in human PC-3 cells xenografted CD1 nude mouse assessed as body weight loss at 5 mg/kg, iv relative to control; type: organism-based; conditions: in vivo
How it was run: (§3)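 Male CD1-nude mice with s.c. PC-3 tumours (50% Matrigel/50% PBS, left flank), randomized at mean 0.2 cm³, n=5/group, treated from 25 d post-implant. Body weight monitored versus vehicle-only controls.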

[10] = Toxicity in human PC-3 cells xenografted CD1 nude mouse assessed as body weight loss at 5 mg/kg, iv measured on day 15 relative to control; type: organism-based; conditions: in vivo, 360 h, time 15 day; how it was run: as §3
PC-3 = assay: Antitumor activity against human PC-3 cells xenografted in CD1 nude mouse assessed as reduction in tumor volume at 5 mg/kg, iv by caliper method; type: functional, organism-based
How it was run: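 Male CD1-nude mice received s.c. PC-3 cells and were treated from day 25 after implant, at 0.2 cm³, n = 5. Docetaxel (0.73% ethanol in saline) was given at 5 mg/kg i.v. on day 0. MK-2206 (30% Captisol) was given at 120 mg/kg po on days 1, 3, 5, 8, 10, 12. Caliper volume twice weekly.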

SK-OV-3 [11] = assay: Antiproliferative activity against human SK-OV-3 cells assessed as reduction in cell proliferation measured after 72 hrs by celltiter-glo assay; type: functional, cell-based; conditions: SK-OV-3, 72 h
How it was run: (§4)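 Cells in RPMI 1640 with 10% heat-inactivated FBS at 37°C and 5% CO₂ were seeded at 2 to 3 × 10³ per well. […] Growth was read as cellular ATP by CellTiter-Glo.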

[12] = molecular target: RAC-alpha serine/threonine-protein kinase (Homo sapiens) (UniProt P31749); assay: Inhibition of AKT phosphorylation at S473 residue in human HCC70 cells at 10 umol/L measured up to 24 hrs by Western blot analysis; type: cell-based; conditions: dose 10.0 µmol/L
How it was run: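 HCC70 cells at ~70% confluence were exposed to 10 µmol/L lapatinib, 1 µmol/L MK-2206, or both, for 0, 3, 6, 12 or 24 h. Lysates were prepared in Triton X-100/Tris buffer (pH 7.5) with protease and phosphatase inhibitors. Immunoblots after SDS-PAGE and nitrocellulose transfer were probed for pAkt and pS6.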

HCC1954 = assay: Antiproliferative activity against human HCC1954 cells assessed as reduction in cell proliferation measured after 72 hrs by celltiter-glo assay; type: functional, cell-based; conditions: HCC1954, 72 h; how it was run: as §4
SK-BR-3 = assay: Antiproliferative activity against human SK-BR-3 cells assessed as reduction in cell proliferation measured after 72 hrs by celltiter-glo assay; type: functional, cell-based; conditions: SK-BR-3, 72 h; how it was run: as §4
HCC70 [13] = assay: Antiproliferative activity against human HCC70 cells assessed as reduction in cell proliferation measured after 72 hrs by celltiter-glo assay; type: functional, cell-based; conditions: HCC70, 72 h; how it was run: as §4
HCC70 [14] = assay: Induction of apoptosis in human HCC70 cells assessed as increase in caspase-3/7 activity at 10 umol/L measured after 48 hrs by caspase-glo 3/7 assay relative to control; type: functional; conditions: dose 10 µmol/L
How it was run: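 HCC70 breast cells were treated for 48 h with MK-2206 (0, 0.03, 0.3, 3 µmol/L), with or without lapatinib (0, 1, 3, 5, 10 µmol/L). Caspase-3/7 activity was read by Caspase-Glo 3/7 luminescence and expressed as fold induction over DMSO-treated control. The experiment was run twice.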

NCI-N87 = assay: Antiproliferative activity against human NCI-N87 cells assessed as reduction in cell proliferation measured after 72 hrs by celltiter-glo assay; type: functional, cell-based; conditions: NCI-N87, 72 h; how it was run: as §4
SK-OV-3 [15] = assay: Antitumor activity against human SK-OV-3 cells xenografted in CB17/icr SCID mouse assessed as tumor growth inhibition at 100 mg/kg, po administered 5 days per week for 2 weeks and measured twice a week during compound dosing by caliper method; type: functional, organism-based
How it was run: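 SK-OV-3 cells were implanted s.c. into female C.B-17/ICR-scid mice, which were randomized at 0.13 cm³, n = 5. Lapatinib (water) was given at 100 mg/kg po on days 0–4 and 7–11. MK-2206 (30% Captisol) was given at 60 or 120 mg/kg po on days 0, 2, 4, 7, 9, 11. Tumor volume by calipers twice weekly.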

MDA-MB-468 = assay: Antiproliferative activity against human MDA-MB-468 cells assessed as reduction in cell proliferation measured after 72 hrs by celltiter-glo assay; type: functional, cell-based; conditions: MDA-MB-468, 72 h; how it was run: as §4
NCI-H292 [16] = assay: Antiproliferative activity against human NCI-H292 cells assessed as reduction in cell proliferation measured after 72 hrs by celltiter-glo assay; type: functional, cell-based; conditions: NCI-H292, 72 h; how it was run: as §4
A-431 = assay: Antiproliferative activity against human A-431 cells assessed as reduction in cell proliferation measured after 72 hrs by celltiter-glo assay; type: functional, cell-based; conditions: A-431, 72 h; how it was run: as §4
NCI-H292 [17] = assay: Induction of apoptosis in human NCI-H292 cells assessed as increase in caspase-3/7 activity up to 20 umol/L measured after 48 hrs by caspase-glo 3/7 assay; type: functional, cell-based; conditions: dose <= 20.0 µmol/L
How it was run: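 Caspase-3/7 activity was measured by Caspase-Glo 3/7 and expressed as fold over DMSO vehicle control. The experiment was done twice.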

NCI-H23 = assay: Antiproliferative activity against human NCI-H23 cells assessed as reduction in cell proliferation measured after 72 hrs by celltiter-glo assay; type: functional, cell-based; conditions: NCI-H23, 72 h; how it was run: as §4
[18] = Toxicity in human NCI-H292 cells xenografted CD-1 mouse assessed as death at 50 mg/kg, po administered once daily for 5 days per week for 2 weeks and measured during compound dosing; type: organism-based; conditions: in vivo, 336 h
How it was run: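 NCI-H292 cells in 50% Matrigel/PBS injected s.c. into flank of female CD1-nude mice; dosing began after 2 wk at mean tumour 0.2 cm³, n = 5/group. […] Body weight and signs monitored; treatment ended day 16.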

NCI-H358 = assay: Antiproliferative activity against human NCI-H358 cells assessed as reduction in cell proliferation measured after 72 hrs by celltiter-glo assay; type: functional, cell-based; conditions: NCI-H358, 72 h; how it was run: as §4
Mus musculus [19] = assay: In vivo inhibition of EGFR in human NCI-H292 cells xenografted mouse assessed as reduction in ERK phosphorylation at T202/Y204 residues at 50 mg/kg, po administered as single dose measured after 14 hrs by Western blot analysis; type: functional, organism-based
NCI-H1299 = assay: Antiproliferative activity against human NCI-H1299 cells assessed as reduction in cell proliferation measured after 72 hrs by celltiter-glo assay; type: functional, cell-based; conditions: NCI-H1299, 72 h; how it was run: as §4
NCI-H292 [20] = assay: Antitumor activity against human NCI-H292 cells xenografted in CD-1 mouse assessed as tumor growth suppression at 50 mg/kg, po administered once daily for 5 days per week for 2 weeks and measured twice a week during compound dosing by caliper method; type: functional, organism-based
How it was run: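 Female CD1-nude mice carried s.c. NCI-H292 cells in Matrigel/PBS and were randomized at 0.2 cm³, n = 5. […] MK-2206 (30% Captisol) was given 2 h later at 120 mg/kg po on days 0, 2, 4, 7, 9, 11, or at 360 mg/kg on days 0 and 7. Control received vehicle. Caliper volume twice weekly.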

HCC827 = assay: Antiproliferative activity against human HCC827 cells assessed as reduction in cell proliferation measured after 72 hrs by celltiter-glo assay; type: functional, cell-based; conditions: HCC827, 72 h; how it was run: as §4
Calu-6 = assay: Antiproliferative activity against human Calu-6 cells assessed as reduction in cell proliferation measured after 72 hrs by celltiter-glo assay; type: functional, cell-based; conditions: Calu-6, 72 h; how it was run: as §4
Mus musculus [21] = assay: In vivo inhibition of EGFR in human NCI-H292 cells xenografted mouse assessed as reduction in AKT phosphorylation at S473 residue at 50 mg/kg, po administered as single dose measured after 14 hrs by Western blot analysis; type: functional, organism-based

Chain of RAC-alpha serine/threonine-protein kinase (Homo sapiens) (P31749 whole entry): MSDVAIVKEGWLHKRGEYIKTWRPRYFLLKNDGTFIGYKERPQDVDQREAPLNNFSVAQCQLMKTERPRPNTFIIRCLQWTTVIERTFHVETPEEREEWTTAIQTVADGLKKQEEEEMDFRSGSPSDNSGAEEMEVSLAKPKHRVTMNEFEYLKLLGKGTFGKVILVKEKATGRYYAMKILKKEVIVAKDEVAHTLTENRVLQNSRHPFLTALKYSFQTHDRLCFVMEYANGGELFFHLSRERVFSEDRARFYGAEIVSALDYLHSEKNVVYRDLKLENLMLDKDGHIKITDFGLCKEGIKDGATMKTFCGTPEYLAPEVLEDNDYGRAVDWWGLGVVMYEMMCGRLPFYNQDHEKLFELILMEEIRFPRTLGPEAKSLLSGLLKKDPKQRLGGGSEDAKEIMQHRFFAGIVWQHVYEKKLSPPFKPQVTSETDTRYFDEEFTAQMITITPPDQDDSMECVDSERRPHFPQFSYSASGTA

Activity [2]: inactive
Activity [3]: Active
Activity [5]: Active
Activity [6]: Active
Activity [7]: inactive
Activity [8]: Active
SMILES: Nc1ccn([C@@H]2O[C@H](CO)[C@@H](O)C2(F)F)c(=O)n1 [GEMCITABINE]
Activity [1]: Non-Toxic
Activity [4]: 7%

SMILES: CC(=O)O[C@@]12CO[C@@H]1C[C@H](O)[C@@]1(C)C(=O)[C@H](O)C3=C(C)[C@@H](OC(=O)[C@H](O)[C@@H](NC(=O)OC(C)(C)C)c4ccccc4)C[C@@](O)([C@@H](OC(=O)c4ccccc4)[C@H]21)C3(C)C [DOCETAXEL ANHYDROUS]
Activity [9]: 4%
Activity [10]: Non-Toxic
Activity (PC-3): Active

IC50 (SK-OV-3 [11]): > 10 µM
IC50 (HCC1954): 5.5 µM
IC50 (SK-BR-3): 30 nM
IC50 (MDA-MB-468): 4.5 µM
SMILES: CS(=O)(=O)CCNCc1ccc(-c2ccc3ncnc(Nc4ccc(OCc5cccc(F)c5)c(Cl)c4)c3c2)o1 [LAPATINIB]
inhibition [12]: inactive
IC50 (HCC70 [13]): 3.2 µM
fold change (FC) (HCC70 [14]): ~2
IC50 (NCI-N87): 40 nM
TGI (SK-OV-3 [15]): Active

SMILES: C#Cc1cccc(Nc2ncnc3cc(OCCOC)c(OCCOC)cc23)c1 [ERLOTINIB]
IC50 (NCI-H292 [16]): 500 nM
IC50 (A-431): 1900 nM
Activity (NCI-H292 [17]): inactive
IC50 (NCI-H23): 10.6 µM
Activity [18]: Non-Toxic
IC50 (NCI-H358): 4.4 µM
inhibition (Mus musculus [19]): Active
IC50 (NCI-H1299): 21.1 µM
Activity (NCI-H292 [20]): Active
IC50 (HCC827): 20 nM
IC50 (Calu-6): 35.6 µM
inhibition (Mus musculus [21]): inactive
